Test: Toxicity liver stage against HepG2, at 10uM
Assay type: cell-based
Set-up: test concentration 10 uM, cell line HepG2-A16-CD81EGFP
Details: human, HepG2-A16-CD81EGFP cells; read-out: INHIBITION
In short: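 Uninfected HepG2-A16-CD81EGFP cells, 3 × 10^3 per well, 1536-well, plated on prespotted compound at 10 μM final, parasite-free screening media added to match infected plates; puromycin 10 μM positive, DMSO 0.5% negative; run in parallel with 48 h PbLuc assay at 37 °C, 5% CO2; viability by CellTiter-Glo luminescence, normalized to controls.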

| SMILES | cytotoxicity at 10 µM [%] |
| --- | --- |
| Cn1c2c(c(=O)c3ccccc31)CCC(C)(C)O2 | 2.76 |
| Cc1cccc(-c2noc([C@@H]3C[C@@H](O)CN3CC3CCCCC3)n2)c1 | 6.41 |
| CCN1C(=O)COC[C@@H]1[C@H](O)c1ccc(NC(=O)COC)cc1 | 1.73 |
| FC(F)(F)Oc1ccc(-c2c[nH]c([C@@H]3COCCN3)n2)cc1 | -8.64 |
| COc1ccc(S(=O)(=O)N2CCOC[C@H](Oc3cnccn3)C2)cc1 | 10.4 |
| COc1ccccc1NC(=O)Cn1c(=O)nc(N)c2cc(C)sc21 | 3.45 |
| COc1cccc2c1ccn2CC(=O)Nc1nc[nH]n1 | -0.297 |
| CCS(=O)(=O)NCCNc1cc(-n2cccc2)ncn1 | -3.5 |
| CCN1C(=O)C[C@@H]2[C@@H]1CCN2S(=O)(=O)c1cccc(C)c1 | 1.29 |
| O=C(Cc1cccs1)NCC1COCc2c(-c3ccoc3)nnn2C1 (stereo unspecified) | 19 |
| COc1ncccc1CN1CC[C@H]2O[C@@H](c3nnc(C)o3)CC[C@H]21 | 9.6 |
| CN1CCN(c2ncnc3c2CCN(Cc2nccn2C)CC3)CC1 | -130 |
| Cc1ncnc2c1CCN(C(=O)c1cnccn1)CC2 | -5.19 |
| O=C(c1cocn1)N1CCC[C@]2(C[C@@H](Oc3ncccc3F)CO2)C1 | 6.21 |
| COC(=O)C(C)NC(=O)CSCc1nc(O)c2cc(C(C)C)sc2n1 (stereo unspecified) | 10.2 |
| O=c1ccc(-c2cccs2)nn1CN1CCN(c2ccccn2)CC1 | -0.383 |
| Nc1ncccc1C(=O)NCc1ccc(Br)cc1 | 35.7 |
| CCCc1nc(Nc2cccc(C(N)=O)c2)c2c(n1)c(C)nn2CC | 3.31 |
| O=C(NCCc1ccccn1)c1[nH]nc2c1CCCC2 | 8.41 |
| COc1cccc(Cn2cc(N3C(=O)CCC3=O)cn2)c1 | -2.75 |
| Cc1ccc(-c2nc(C3CCN(C(=O)c4ccn(C)n4)CC3)no2)cn1 | -2.81 |
| COc1cc(CCC(=O)N2CCC(c3cc4ncccc4[nH]3)CC2)on1 | 3.78 |
| O=S(=O)(c1cccs1)N1CCCC(c2nccs2)C1 (stereo unspecified) | -15 |

| SMILES | cytotoxicity at 10 µM [%] |
| --- | --- |
| c1nc2c(c(N3CCOC(Cn4cncn4)C3)n1)CCC2 (stereo unspecified) | 14.5 |
| O=C(NC1CC1)N(CCc1ccccc1)C1CCOC1 (stereo unspecified) | -1.41 |
| CCc1ccc(C(=O)N(c2cccnc2)C(C)C)cc1S(C)(=O)=O | 2.62 |
| COc1ccccc1C(C)NC(=O)N1CCN(Cc2ccc(Br)s2)CC1 (stereo unspecified) | 10.5 |
| CCOc1ccccc1NC(=O)NCc1ccoc1 | -0.335 |
| Cc1cccc(-c2ccc(C(=O)N3CCSCC3)c(=O)[nH]2)c1 | 6.99 |
| CC(C)c1cc(NC(=O)Cn2cnc3ccccc3c2=O)[nH]n1 | -168 |
| CCc1cc(=O)[nH]c(-c2ccc(NC(CO)CC(C)C)nc2)n1 (stereo unspecified) | -146 |
| O=C(NCCCn1ccccc1=O)c1cnc(-c2ccsc2)s1 | 0.956 |
| CCc1nc(CC)n(CC(=O)N(C)CC(F)(F)F)n1 | 2.19 |
| Cc1cnn(CCC(=O)NCc2ccc(N(C)C)c(C)c2)c1 | -3.03 |
| CC(CNC(=O)c1cccnc1)Oc1ccc(F)cc1 (stereo unspecified) | -6.98 |
| CC(c1ccc(S(C)(=O)=O)cc1)N(C)C(=O)c1ccccc1I (stereo unspecified) | 11.1 |
| COc1ccc(CN(C(=O)C(C)C)c2cnn(C)c2)c(OC)c1 | 3.2 |
| Cc1cc(C(=O)NC2(C#N)CCCC2)c(C)n1-c1cccnc1 | -3.15 |
| Cc1c(Br)cccc1C(=O)NCc1cnn(C)c1 | 3.15 |
| Fc1cc(CN2CCOC3(CCOCC3)C2)ccc1Cl | -4.57 |
| CN(C(=O)COc1ccc(-c2noc(C3CCCO3)n2)cc1)C1CC1 (stereo unspecified) | -6.79 |
| Cc1ccc(C(=O)NCc2ccccc2S(=O)(=O)N(C)CCO)cc1F | -3.04 |
| Cc1nc(C)n(CC2CCCN(CCCS(=O)(=O)N(C)C)C2)n1 (stereo unspecified) | -3.15 |
| CN(C)C(=O)Cn1cc(C(=O)NCCc2ccc(Cl)cc2Cl)nn1 | -2.35 |
| CN(CC(=O)NC1CC1)S(=O)(=O)c1ccc(F)cc1Cl | -8.06 |
| O=C(NCc1ccc(OCC2CC2)nc1)Nc1c(F)cccc1F | 9.47 |

| SMILES | cytotoxicity at 10 µM [%] |
| --- | --- |
| CCc1nsc(N2CCN(C(=O)c3ccnc(N(C)C)c3)CC2)n1 | -2.48 |
| Cc1nc(NC(=O)COCC2CC2)ccc1Br | -1.51 |
| CS(=O)(=O)NCCCSCc1cccc2cccnc12 | 3.53 |
| CCN(Cc1ccoc1)C(=O)C1CN(C(=O)OC(C)(C)C)C1 | -0.743 |
| CCc1cccc(OCC(=O)NC(C)c2nnc3n2CCC3)c1 (stereo unspecified) | -3.78 |
| COCCC1(CNC(=O)NCC2CCCN(C)C2)CCCC1 (stereo unspecified) | 0.131 |
| CC1CCN(C(=O)CSCc2noc(C(C)C)n2)CC1 | 1.4 |
| CC(C)Cc1nc(CSCC(=O)N2CCC(C)CC2)no1 | 2.25 |
| CC(=O)Nc1cc(C(=O)N2CCOCC2c2ccc(C)o2)ccc1F (stereo unspecified) | -3.08 |
| CCOCCOC(C)C(=O)NCc1cn2cc(Br)ccc2n1 (stereo unspecified) | -6.83 |
| O=C(NCc1ccc(OCC2CC2)nc1)c1c(F)cccc1F | 1.49 |
| CN(CCO)Cc1cc(Cl)ccc1OCC(O)CN1CCCCCC1 (stereo unspecified) | -5.09 |
| CCOc1ccccc1-n1c(C2CCC2)n[nH]c1=O | 4.18 |
| OC1(CNCCc2nc(Cc3ccccc3)no2)CNCCOC1 (stereo unspecified) | 4.43 |
| CCC[C@H]1CN(S(C)(=O)=O)C[C@@H]1NC(=O)Cc1ccc(OC)cc1 | 1.85 |
| CCN(CC)CCC(=O)NCc1cc2n(n1)CCN(C(=O)N(C)C)C2 | -6.72 |
| CN(C)C(C(=O)NCCn1cccc1)c1cccc(F)c1 (stereo unspecified) | -1.23 |
| O=C(c1cn(-c2ccccc2)nn1)N1CCOCC(O)C1 (stereo unspecified) | 2.35 |
| O=c1cc(N2CCc3ccccc3C2)cnn1CCC1CCOC1 (stereo unspecified) | -1.19 |
| CN(Cc1cc2cc(F)ccc2[nH]1)C(=O)C1CC(=O)N(C2CC2)C1 (stereo unspecified) | 0.0448 |
| O=C1CCCCCN1Cc1nc(C2(c3ccc(F)cc3)CCOC2)no1 (stereo unspecified) | 21.1 |
| Cc1ccc(NC2CCCN(CCc3ccccc3)C2)nn1 (stereo unspecified) | 11.7 |
| CN1CCCC(CCC(=O)NCCc2nnc(N)s2)C1 (stereo unspecified) | -146 |

| SMILES | cytotoxicity at 10 µM [%] |
| --- | --- |
| C=C(C)COc1cccc(C(=O)N(CC)Cc2nc(COC)no2)c1 | -18 |
| O=c1n(CC2CCCO2)nc(CC2CCNCC2)n1-c1ccccc1 (stereo unspecified) | -3.49 |
| CCOCCC(=O)N(C)CC1Cc2ccccc2CN1C (stereo unspecified) | -8.77 |
| Cc1cc(N(C)Cc2snnc2C)nc(-c2cccnc2)n1 | 2.43 |
| COc1cccc(-c2noc(-c3ccc(NCC(C)O)nc3)n2)c1OC (stereo unspecified) | -5.82 |
| Cc1cc(C(=O)N2CC[C@H](N3CCN(C)CC3)[C@H](CCCO)C2)n(C)n1 | -12.4 |
| CNc1nc(C(=O)NCc2cccnc2N(C)C)cs1 | -7.57 |
| Cc1cccc2[nH]c(C3CCN(C(=O)c4cnc(O)cc4O)CC3)nc12 | 3.09 |
| OC1(CNCc2csc(-c3ncccn3)n2)CCCNC1 (stereo unspecified) | -10.7 |
| COc1cccc(N2CCN(Cc3ncc[nH]3)CC2=O)c1 | -5.73 |
| Cc1cc(C)nc(CCNC(=O)[C@H]2CNC[C@@H](C(=O)N3CCCC3)C2)n1 | -20.9 |
| COc1ccc(NC(=O)CCC2CCCN(Cc3ncon3)C2)cc1Cl (stereo unspecified) | -6.12 |
| CNC(=O)c1ccc(C2CN(C(=O)COC)CCO2)nc1 (stereo unspecified) | 3.25 |
| CCn1c(C(=O)N2CCCN(CC(N)=O)CC2)cc2ccccc21 | -4.77 |
| Cc1ccccc1NC1CCN(C(=O)CCc2ccco2)CC1 | -16.2 |
| O=C(NCC1CCOC1)c1ccc(-c2ccccc2)[nH]c1=O (stereo unspecified) | -18.3 |
| Cc1ccc(-c2nc(CNC(C)Cn3cccn3)cs2)o1 (stereo unspecified) | -7.82 |
| COCCC(C)NC(=O)c1cc(Br)c2c(c1)OCCO2 (stereo unspecified) | -13.4 |
| O=C(NCCc1ccccc1)NCC(O)c1cccc(F)c1 (stereo unspecified) | -7.24 |
| COc1cccc(CC(=O)N2CCCC(c3nncn3C)C2)c1 (stereo unspecified) | -20.2 |
| Cc1nc(C(C)(C)C)sc1C(=O)NCCNc1ncccc1C#N | -15.8 |
| CC(NC(=O)COCC(F)(F)F)c1nnc2n1CCCCC2 (stereo unspecified) | -12.3 |
| CCN(Cc1cccc2c1OCO2)C(=O)NCc1ccccn1 | 1.48 |

| SMILES | cytotoxicity at 10 µM [%] |
| --- | --- |
| CCCc1nc(CN2CCN(C(C)c3nc(C4CC4)no3)CC2)no1 (stereo unspecified) | -8.14 |
| Cc1nc(CN2CCCN(C(=O)c3sccc3C#N)CC2)cs1 | -7.98 |
| Cc1nc(CN(C)CC2CCCN2c2cccnn2)oc1C (stereo unspecified) | -4.25 |
| CC(C)N1CC(C(=O)NCc2ccnc(-n3cccn3)c2)CC1=O (stereo unspecified) | -2.5 |
| CC(Cn1cccn1)NCc1csc(-c2cccs2)n1 (stereo unspecified) | -8.85 |
| O=C1COC2(CCN(Cc3ccncc3)CC2)CN1c1ccccc1 | -126 |
| COc1ccc2c(c1)C1(CCN(Cc3cccnc3)CC1)N(C)CC2 | -161 |
| Cc1ccc(CN2CCO[C@@H]3C[C@@H](C(=O)NC(C)C)C[C@H]32)o1 | 6.1 |
| CCS(=O)(=O)N1CCOC2(CCCN(Cc3ccccn3)C2)C1 (stereo unspecified) | 5.86 |
| O=C(O)c1cc2c(nc1-c1ccncc1)CCN(C1CCOC1)CC2 (stereo unspecified) | 9.34 |
| O=C(c1ccco1)N1CCO[C@@H]2CN(c3ccccn3)CC[C@@H]2C1 | 9.43 |
| COc1cc(CNC(C)Cn2ccnc2)cc2c1OCO2 (stereo unspecified) | 2.67 |
| Cc1cccc(CN2CCc3ncnc(C4CC4)c3CC2)n1 | -158 |
| Cc1cccc(CN2C(=O)CCC23CCN(c2ncc(F)cn2)CC3)n1 | 9.11 |
| O=C([C@@H]1C[C@@H]2CCN(C3CCOCC3)C[C@H]2O1)N1CCOCC1 | 0.763 |
| Cn1cc(-c2nc3c(cc2C(=O)O)CCN(C(=O)C2CC2)CC3)cn1 | 17.9 |
| CCn1ncc2c1CN(C(=O)Cc1cccs1)CC2COC (stereo unspecified) | 4.7 |
| CC(C)OC(=O)N1C[C@@H]2CC[C@H]1CN(C(=O)c1ccccn1)C2 | 0.502 |
| CNC(=O)[C@H]1C[C@H]2CN(C(=O)Nc3ccccc3)C[C@@H]1O2 | 1.91 |

Source: ChEMBL document CHEMBL4513216, “Probing the Open Global Health Chemical Diversity Library for Multistage-Active Starting Points for Next-Generation Antimalarials” (ACS Infect Dis, 2020)
